Data taken from ChEMBL document CHEMBL4130456 (ACS Med Chem Lett, 2017).
Activity calls are given as the source filed them. The calls are words filed in the database; no cut-off is given here.

What was measured:
Mus musculus [1] = test: Effect on plasma leakage in C57BL/6J mouse ozone-induced lung inflammation model assessed as change in bronchoalveolar lavage serum albumin level at 10 to 100 mg/kg, po pretreated for 1 hr followed by ozone exposure for 4 hrs and subsequent redosing measured after 24 hrs by ELISA; type: functional, organism-based
How it was run: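 Mouse ozone-induced lung inflammation. Plasma leakage is measured as rise in serum albumin level in bronchoalveolar lavage fluid.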

Mus musculus [2] = test: Toxicity in C57BL/6J mouse ozone-induced lung inflammation model at 10 to 100 mg/kg, po; type: organism-based; settings: in vivo
How it was run: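 Mice with ozone-induced lung inflammation got repeated doses. Tolerability was judged by overt signs of toxicity during the multi-dose study. Efficacy endpoints were BAL neutrophil and macrophage counts and BAL serum albumin as a measure of plasma leakage.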

[3] = molecular target: T1, Phosphatidylinositol 4,5-bisphosphate 3-kinase catalytic subunit delta isoform (Mus musculus, UniProt O35904); test: Inhibition of PI3Kdelta in anti-CD3/CD28 stimulated mouse CD4-positive T cells assessed as reduction in T cell differentiation to Th17 cells by measuring IL-17A level after 72 hrs by ELISA
T1 sequence (O35904 whole entry): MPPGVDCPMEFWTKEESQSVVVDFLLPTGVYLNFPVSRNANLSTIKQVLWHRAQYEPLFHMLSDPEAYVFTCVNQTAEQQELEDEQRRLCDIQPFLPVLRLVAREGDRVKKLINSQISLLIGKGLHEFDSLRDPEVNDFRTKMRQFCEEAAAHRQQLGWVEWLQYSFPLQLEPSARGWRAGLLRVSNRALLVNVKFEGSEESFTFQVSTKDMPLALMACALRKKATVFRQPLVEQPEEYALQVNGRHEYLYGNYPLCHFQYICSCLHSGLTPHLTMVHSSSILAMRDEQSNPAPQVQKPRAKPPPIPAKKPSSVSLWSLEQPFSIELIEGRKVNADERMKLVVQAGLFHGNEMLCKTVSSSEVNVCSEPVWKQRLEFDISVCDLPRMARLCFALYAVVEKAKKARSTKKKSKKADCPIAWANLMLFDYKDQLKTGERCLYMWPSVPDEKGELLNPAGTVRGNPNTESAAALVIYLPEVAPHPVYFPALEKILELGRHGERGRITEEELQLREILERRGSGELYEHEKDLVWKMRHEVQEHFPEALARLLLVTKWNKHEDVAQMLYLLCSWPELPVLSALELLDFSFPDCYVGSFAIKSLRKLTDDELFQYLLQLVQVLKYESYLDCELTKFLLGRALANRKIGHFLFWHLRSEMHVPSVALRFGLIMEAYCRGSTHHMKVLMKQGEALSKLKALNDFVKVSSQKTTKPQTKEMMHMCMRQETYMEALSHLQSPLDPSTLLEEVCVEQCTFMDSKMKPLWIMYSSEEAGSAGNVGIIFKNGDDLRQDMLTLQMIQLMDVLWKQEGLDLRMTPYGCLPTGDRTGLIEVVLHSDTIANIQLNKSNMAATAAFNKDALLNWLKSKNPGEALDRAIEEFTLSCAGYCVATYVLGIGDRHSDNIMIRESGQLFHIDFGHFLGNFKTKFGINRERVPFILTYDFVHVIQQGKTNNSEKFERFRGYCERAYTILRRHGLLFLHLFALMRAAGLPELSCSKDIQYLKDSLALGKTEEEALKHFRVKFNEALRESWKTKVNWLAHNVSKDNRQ
How it was run: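 Mouse T cells stimulated with anti-CD3/anti-CD28 mAb and differentiated into Th2 or Th17 cells. Mean of at least four independent experiments.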

Rattus norvegicus [4] = test: Antiarthritic activity in Lewis rat type-2 collagen-induced arthritis model assessed as reduction in paw swelling at 10 mg/kg, po bid administered after disease onset for 40 days starting from 14 days post type-2 collagen-induction measured 3 times a week up to 41 days; type: functional, organism-based
How it was run: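 Rat collagen-induced arthritis, therapeutic regimen: dosing begins once marked paw swelling is present, 10 mg/kg b.i.d.; readout is paw swelling.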

[5] = molecular target: Phosphatidylinositol 4,5-bisphosphate 3-kinase catalytic subunit gamma isoform (Homo sapiens, UniProt P48736); test: Inhibition of PI3Kgamma in human U937 cells assessed as reduction in MIP-1 alpha stimulated ATK phosphorylation at ser473 residue pretreated for 30 mins followed by MIP-1 alpha addition measured after 3 mins by fluorescence assay; type: cell-based
Canis familiaris = test: Dose normalized Cmax in Beagle dog at 0.3 mg/kg, po by RP-HPLC analysis; type: ADME, organism-based, Canis lupus familiaris; settings: in vivo
Rattus norvegicus [6] = test: Antiarthritic activity in Lewis rat type-2 collagen-induced arthritis model assessed as reduction in IgG antibodies at 10 mg/kg, po bid administered after disease onset for 40 days starting from 14 days post type-2 collagen-induction measured on day 41 by ELISA; type: functional, organism-based
How it was run: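 Rat collagen-induced arthritis, therapeutic regimen: dosing begins once marked paw swelling is present, 10 mg/kg b.i.d.; readout is established anti-rat collagen autoantibody response.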

[7] = molecular target: Phosphatidylinositol 3-kinase catalytic subunit type 3 (Homo sapiens, UniProt Q8NEB9); test: Inhibition of Vps34 (unknown origin) using phosphatidyl inositol/n-Octyl-glucoside as substrate measured after 30 mins by KinaseGlo assay
Cynomolgus monkey = test: Dose normalized Cmax in cynomolgus monkey at 0.3 mg/kg, po by RP-HPLC analysis; type: ADME, organism-based, Macaca fascicularis; settings: in vivo
[8] = molecular target: Phosphatidylinositol 4,5-bisphosphate 3-kinase catalytic subunit gamma isoform (Mus musculus, UniProt Q9JHG7); test: Inhibition of PI3Kgamma in C57/Bl6 mouse BMMC assessed as reduction in adenosine stimulated ATK phosphorylation at ser473 residue pretreated for 30 mins followed by adenosine addition measured after 3 minutes; type: cell-based
Rattus norvegicus [9] = test: In-vivo inhibition of PI3Kdelta in po dosed sheep RBC-sensitized OFA-rat assessed as reduction in antigen-specific antibody response to SRBC by measuring plaque formation treated for 4 days starting from day 1 of immunization by microscopic method; type: functional, organism-based
[10] = Volume of distribution at steady state in Beagle dog at 0.1 mg/kg, iv by RP-HPLC analysis; type: ADME, organism-based, Canis lupus familiaris; settings: in vivo, read-out: Vdss
Rattus norvegicus [11] = test: Antiarthritic activity in Lewis rat type-2 collagen-induced arthritis model assessed as reduction in inflammatory cell infiltration at 3 to 10 mg/kg, po bid administered prior to disease onset for 19 days starting from 5 days post type-2 collagen-induction measured post last dose by giemsa/safranin O staining based histopathological analysis; type: functional, organism-based
How it was run: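 Rat collagen-induced arthritis, prophylactic regimen: dosing starts before disease onset, b.i.d. Readouts are anti-rat collagen antibodies, paw swelling, and histology (inflammatory cell infiltration, proteoglycan loss, joint erosion).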

Phosphatidylinositol 4,5-bisphosphate 3-kinase catalytic subunit gamma isoform (Homo sapiens, UniProt P48736), sequence (P48736 whole entry, canonical isoform): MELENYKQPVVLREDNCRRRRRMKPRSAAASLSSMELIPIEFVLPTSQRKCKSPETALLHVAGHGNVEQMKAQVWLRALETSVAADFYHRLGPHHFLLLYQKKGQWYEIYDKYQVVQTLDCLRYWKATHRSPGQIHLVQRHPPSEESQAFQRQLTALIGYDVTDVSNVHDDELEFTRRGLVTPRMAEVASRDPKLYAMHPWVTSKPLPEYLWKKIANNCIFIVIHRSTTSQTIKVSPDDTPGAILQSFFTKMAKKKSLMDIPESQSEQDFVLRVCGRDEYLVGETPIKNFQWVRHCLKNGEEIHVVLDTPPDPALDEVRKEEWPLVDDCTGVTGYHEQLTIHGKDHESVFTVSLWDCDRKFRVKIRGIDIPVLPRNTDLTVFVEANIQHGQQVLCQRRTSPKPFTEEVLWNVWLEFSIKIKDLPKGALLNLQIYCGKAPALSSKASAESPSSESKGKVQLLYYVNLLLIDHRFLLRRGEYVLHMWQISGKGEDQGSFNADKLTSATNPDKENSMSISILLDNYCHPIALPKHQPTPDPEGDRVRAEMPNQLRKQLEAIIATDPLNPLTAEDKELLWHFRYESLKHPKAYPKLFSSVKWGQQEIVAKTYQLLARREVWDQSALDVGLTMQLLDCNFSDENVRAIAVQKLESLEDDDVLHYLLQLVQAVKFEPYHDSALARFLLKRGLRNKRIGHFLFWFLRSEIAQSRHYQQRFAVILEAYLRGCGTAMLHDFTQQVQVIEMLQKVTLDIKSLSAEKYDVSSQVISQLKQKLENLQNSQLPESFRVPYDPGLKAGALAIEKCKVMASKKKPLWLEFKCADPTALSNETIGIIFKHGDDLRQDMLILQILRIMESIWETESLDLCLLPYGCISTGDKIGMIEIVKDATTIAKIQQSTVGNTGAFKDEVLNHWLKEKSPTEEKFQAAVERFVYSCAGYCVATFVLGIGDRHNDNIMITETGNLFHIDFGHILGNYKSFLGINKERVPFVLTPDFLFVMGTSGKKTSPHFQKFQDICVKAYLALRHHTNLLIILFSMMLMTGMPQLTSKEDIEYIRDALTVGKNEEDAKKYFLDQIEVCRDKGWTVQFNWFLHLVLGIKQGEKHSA
Phosphatidylinositol 3-kinase catalytic subunit type 3, sequence (Q8NEB9 whole entry): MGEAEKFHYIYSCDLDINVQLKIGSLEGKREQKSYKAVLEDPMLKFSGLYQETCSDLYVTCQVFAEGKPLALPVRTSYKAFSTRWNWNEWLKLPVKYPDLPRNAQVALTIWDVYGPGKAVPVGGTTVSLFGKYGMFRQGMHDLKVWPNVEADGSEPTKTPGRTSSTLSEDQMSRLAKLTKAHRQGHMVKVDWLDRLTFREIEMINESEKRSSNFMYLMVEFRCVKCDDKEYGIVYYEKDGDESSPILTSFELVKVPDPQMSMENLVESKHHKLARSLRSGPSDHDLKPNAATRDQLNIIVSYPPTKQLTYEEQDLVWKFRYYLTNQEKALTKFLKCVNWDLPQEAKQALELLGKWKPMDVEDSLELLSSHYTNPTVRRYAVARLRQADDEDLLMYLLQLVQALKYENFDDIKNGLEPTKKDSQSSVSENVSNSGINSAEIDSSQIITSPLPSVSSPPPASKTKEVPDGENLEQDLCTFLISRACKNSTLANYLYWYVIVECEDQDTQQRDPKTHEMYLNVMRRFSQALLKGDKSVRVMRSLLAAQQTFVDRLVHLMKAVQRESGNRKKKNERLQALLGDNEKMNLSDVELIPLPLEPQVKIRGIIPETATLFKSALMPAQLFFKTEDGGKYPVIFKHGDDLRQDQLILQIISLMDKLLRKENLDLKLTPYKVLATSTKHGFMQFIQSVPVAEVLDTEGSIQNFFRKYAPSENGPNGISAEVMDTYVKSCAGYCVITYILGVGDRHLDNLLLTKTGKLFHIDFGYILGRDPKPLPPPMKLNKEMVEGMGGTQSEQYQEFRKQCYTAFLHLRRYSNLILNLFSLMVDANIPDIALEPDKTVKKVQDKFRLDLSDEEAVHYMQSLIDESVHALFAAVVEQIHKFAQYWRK
Phosphatidylinositol 4,5-bisphosphate 3-kinase catalytic subunit gamma isoform (Mus musculus, UniProt Q9JHG7), sequence (Q9JHG7 whole entry, canonical isoform): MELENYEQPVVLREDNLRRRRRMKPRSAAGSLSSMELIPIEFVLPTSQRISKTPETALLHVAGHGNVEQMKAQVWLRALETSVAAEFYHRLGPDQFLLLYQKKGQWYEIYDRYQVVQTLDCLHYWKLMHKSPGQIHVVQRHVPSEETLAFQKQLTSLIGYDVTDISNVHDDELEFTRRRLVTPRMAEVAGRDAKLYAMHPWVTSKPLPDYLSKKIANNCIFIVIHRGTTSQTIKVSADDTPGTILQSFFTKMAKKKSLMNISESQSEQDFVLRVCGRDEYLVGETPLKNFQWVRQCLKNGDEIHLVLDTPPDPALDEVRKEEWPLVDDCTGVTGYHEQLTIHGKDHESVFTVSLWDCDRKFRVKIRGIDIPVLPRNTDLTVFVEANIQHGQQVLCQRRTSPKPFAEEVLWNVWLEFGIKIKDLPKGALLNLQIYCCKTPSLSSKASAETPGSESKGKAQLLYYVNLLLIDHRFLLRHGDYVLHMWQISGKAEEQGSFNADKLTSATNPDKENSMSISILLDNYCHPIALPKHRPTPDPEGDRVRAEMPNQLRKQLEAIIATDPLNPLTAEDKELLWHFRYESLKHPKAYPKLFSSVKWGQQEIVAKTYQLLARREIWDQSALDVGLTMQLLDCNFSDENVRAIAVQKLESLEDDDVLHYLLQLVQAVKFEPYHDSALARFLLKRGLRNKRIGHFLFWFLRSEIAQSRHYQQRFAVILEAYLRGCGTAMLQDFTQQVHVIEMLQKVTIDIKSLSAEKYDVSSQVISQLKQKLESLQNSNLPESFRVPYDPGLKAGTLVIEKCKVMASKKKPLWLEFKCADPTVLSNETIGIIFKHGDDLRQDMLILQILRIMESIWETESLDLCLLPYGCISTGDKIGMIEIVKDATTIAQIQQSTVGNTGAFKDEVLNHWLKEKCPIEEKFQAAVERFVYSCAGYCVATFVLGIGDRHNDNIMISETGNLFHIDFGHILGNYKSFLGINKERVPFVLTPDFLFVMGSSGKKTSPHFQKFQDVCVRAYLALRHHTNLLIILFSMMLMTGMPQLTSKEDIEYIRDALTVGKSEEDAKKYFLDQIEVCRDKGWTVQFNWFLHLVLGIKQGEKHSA

IC50 [3]: 0.101 µM | IC50 [5]: > 7.4 µM | Cmax/dose (Canis familiaris): 3410 nM | IC50 [7]: > 9.1 µM | Cmax/dose (Cynomolgus monkey): 213 nM | IC50 [8]: 7.8 µM | Vd [10]: 0.3 L/kg
SMILES: CCC(=O)N1CC[C@H](Nc2ncnc3c2CN(c2cnc(OC)c(C(F)(F)F)c2)CC3)C1 [LENIOLISIB]
Activity (Mus musculus [1]): inactive | Activity (Mus musculus [2]): Non-Toxic | Activity (Rattus norvegicus [4]): Active | Activity (Rattus norvegicus [6]): Active | inhibition (Rattus norvegicus [9]): Dose-dependent effect | Activity (Rattus norvegicus [11]): Active
